We go through one compound from ChEMBL document CHEMBL5257021 (J Med Chem, 2016).

Active and inactive are the calls of the source. The rule behind the calls is not given here.

One data set has as its system T47D. Put plainly: Cytotoxicity against human T47D cells expressing Y1R assessed as reduction in cell viability at 5 uM treated for 8 hrs followed by culturing in proliferation medium for 72 hrs in presence of 10 equiv hY1R agonist, [F7,P34]-NPY by resazurin assay. To be noted: time 80.0 hrs. The format is functional, cell-based. The method in brief:
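Breast cancer cells were exposed for 8 h at 37 °C in FCS-free medium to toxic agent together with 10 equiv of hY1R agonist [F7,P34]-NPY. Cells were then washed twice and grown 72 h in culture medium. Viability was read by resazurin (10% v/v, 2 h, ex 550/em 595 nm). Medium-treated cells with or without agonist were set at 100% and ethanol-treated cells at 0%. Triplicate, ≥2 independent experiments.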
Background: The colour change of resazurin is a common sign of viable cells or microbes.

Data set [1] deals with MDA-MB-468. Put plainly: Cytotoxicity against human MDA-MB-468 cells expressing Y1R assessed as reduction in cell viability treated for 8 hrs followed by culturing in proliferation medium for 72 hrs by resazurin assay. The format is functional, cell-based.
In data set [2] the test system is MDA-MB-231. Put plainly: Cytotoxicity against human MDA-MB-231 cells expressing Y1R assessed as reduction in cell viability at 25 uM treated for 8 hrs followed by culturing in proliferation medium for 72 hrs in presence of 10 equiv hY1R agonist, [F7,P34]-NPY by resazurin assay. The format is functional, cell-based. To be noted: time 80.0 hrs. The method in brief:
(§1)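 Breast cancer cells were exposed for 8 h at 37 °C in FCS-free medium to toxic agent together with 10 equiv of hY1R agonist [F7,P34]-NPY. Cells were then washed twice and grown 72 h in culture medium. Medium-treated cells with or without agonist were set at 100% and ethanol-treated cells at 0%. Triplicate, ≥2 independent experiments.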

Data set [3] deals with MDA-MB-231. As to the kind of experiment: Cytotoxicity against human MDA-MB-231 cells expressing Y1R assessed as reduction in cell viability treated for 8 hrs followed by culturing in proliferation medium for 72 hrs by resazurin assay.
A short description of data set [4]: Cytotoxicity against human HEK293 cells assessed as cell viability at >= 1 uM treated for 8 hrs followed by culturing in proliferation medium for 72 hrs by resazurin assay. Format: toxicity, cell-based. To be noted: read-out: Activity. Summed up:
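Seeding was 6000/well for MDA-MB-231, 10000 for T-47D, and 8000 for MDA-MB-468 and HEK293. After 24 h, cells got compound at 50 to 0.01 μM in FCS-free medium for 8 h at 37 °C, were washed twice, then kept 72 h in culture medium. Resazurin 10% (v/v) was added for 2 h at 37 °C and resorufin fluorescence read (ex 550/em 595 nm). Medium-only cells were set at 100% and 70% ethanol-treated cells at 0%.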

The test system of a further data set is T-47D (Homo sapiens). As to the kind of experiment: Cytotoxicity against human T47D cells expressing Y1R assessed as reduction in cell viability treated for 8 hrs followed by culturing in proliferation medium for 72 hrs by resazurin assay.
The next data set relates to T47D (Homo sapiens). The data set is described as above.
Data set [5] deals with MDA-MB-468. As to the kind of experiment: Cytotoxicity against human MDA-MB-468 cells expressing Y1R assessed as reduction in cell viability at 10 uM treated for 8 hrs followed by culturing in proliferation medium for 72 hrs in presence of 10 equiv hY1R agonist, [F7,P34]-NPY by resazurin assay. The note with it: time 80.0 hrs. The format is functional, cell-based. The method in brief: as §1

In the case of `CN(Cc1cnc2nc(N)nc(N)c2n1)c1ccc(C(=O)N[C@@H](CCC(=O)O)C(=O)O)cc1` [METHOTREXATE], the result in the data set with T47D, in the data set with MDA-MB-231 [2] and in the data set on MDA-MB-468 [5] was Active. In addition, the IC50 in the data set on MDA-MB-468 [1] (read-out: IC50) is 200 nM; in the data set on MDA-MB-468 [1] (read-out: pIC50 (converted)), 200 nM; with MDA-MB-231 [3] (read-out: IC50) it was 15 µM; in the data set with MDA-MB-231 [3] (read-out: pIC50 (converted)), 15.8 µM; with T-47D (Homo sapiens), 501 nM; with T47D (Homo sapiens) it was 500 nM. The viability at 80 h, 1 µM in data set [4] was 65%.
